Results taken from ChEMBL document CHEMBL2321703, “Identification of novel D-amino acid oxidase inhibitors by in silico screening and their functional characterization in vitro” (J Med Chem, 2013).
The source made the active and inactive calls. No cut-off for these calls is given here.

Key:
D-amino-acid oxidase [1] = molecular target: T1, D-amino-acid oxidase (Homo sapiens, UniProt P14920); assay: Inhibition of human recombinant N-terminal His-tagged DAO expressed in Escherichia coli BL21(DE3) using D-serine as substrate by colorimetric assay
D-amino-acid oxidase [2] = molecular target: T1, D-amino-acid oxidase; assay: Inhibition of human recombinant DAO expressed in G418-resistant HEK293/NEO cells assessed as effect on D-alanine level at 83 uM incubated for 30 mins prior to D-alanine addition measured after 24 hrs by HPLC analysis relative to vehicle-treated control; assay type: cell-based
Method in brief: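 HEK293 cells stably carrying HA-tagged human DAO (clone 293.HA-hDAO-24) or empty vector (293/NEO), seeded at 1 × 10^6. Next day, fresh medium and 83 μM compound or vehicle (5% DMSO solution) for 30 min, then 17 mM D-Ala for 24 h. Cells methanol-extracted; D-/L-Ala by OPA/NAC-derivatized HPLC. Three independent assays, Dunnett test vs vehicle.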
Target sequence in this assay (P14920 whole entry, looked up): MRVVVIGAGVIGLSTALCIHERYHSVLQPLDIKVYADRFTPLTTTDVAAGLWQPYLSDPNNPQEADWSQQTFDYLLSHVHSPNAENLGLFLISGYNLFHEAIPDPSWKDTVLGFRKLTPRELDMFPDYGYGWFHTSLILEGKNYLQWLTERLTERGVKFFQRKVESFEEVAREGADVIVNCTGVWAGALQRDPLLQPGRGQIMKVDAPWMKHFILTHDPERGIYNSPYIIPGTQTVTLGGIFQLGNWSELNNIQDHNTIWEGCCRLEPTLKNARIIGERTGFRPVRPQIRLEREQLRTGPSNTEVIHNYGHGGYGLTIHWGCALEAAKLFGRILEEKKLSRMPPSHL

D-amino-acid oxidase [3] = molecular target: T1, D-amino-acid oxidase; assay: Inhibition of human recombinant N-terminal His-tagged DAO expressed in Escherichia coli BL21(DE3) using D-alanine as substrate by colorimetric assay
[4] = tested on: D-amino-acid oxidase (Homo sapiens), P14920 [Y224F]; assay: (§1) Inhibition of human recombinant N-terminal His-tagged DAO Y224F mutant expressed in Escherichia coli BL21(DE3) using D-alanine as substrate after 10 mins by Lineweaver-Burk plot analysis
Sequence of D-amino-acid oxidase (Homo sapiens), P14920 [Y224F] (P14920 whole entry Y224F): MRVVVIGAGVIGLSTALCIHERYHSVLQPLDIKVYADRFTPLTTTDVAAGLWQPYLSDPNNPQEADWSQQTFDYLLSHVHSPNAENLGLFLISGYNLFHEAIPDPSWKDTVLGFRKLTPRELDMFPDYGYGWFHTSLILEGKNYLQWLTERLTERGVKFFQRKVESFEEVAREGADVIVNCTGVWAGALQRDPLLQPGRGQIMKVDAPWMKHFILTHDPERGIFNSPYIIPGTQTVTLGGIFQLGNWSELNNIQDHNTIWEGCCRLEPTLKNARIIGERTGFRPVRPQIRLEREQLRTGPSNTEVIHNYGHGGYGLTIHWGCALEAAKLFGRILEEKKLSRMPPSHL

D-amino-acid oxidase [5] = molecular target: T1, D-amino-acid oxidase; assay: Binding affinity to human recombinant N-terminal His-tagged DAO expressed in Escherichia coli BL21(DE3) at 200 uM after 2 to 30 mins by absorption spectra analysis
Target sequence in this assay (P14920 whole entry, looked up): as the sequence (P14920 whole entry, looked up) above

Serine racemase = molecular target: T2, Serine racemase (Homo sapiens, UniProt Q9GZT4); assay: (§2) Inhibition of human recombinant N-terminal His-tagged serine racemase expressed in Escherichia coli BL21(DE3) using L-serine as substrate after 10 mins by fluorescence assay
T2 sequence (Q9GZT4 whole entry): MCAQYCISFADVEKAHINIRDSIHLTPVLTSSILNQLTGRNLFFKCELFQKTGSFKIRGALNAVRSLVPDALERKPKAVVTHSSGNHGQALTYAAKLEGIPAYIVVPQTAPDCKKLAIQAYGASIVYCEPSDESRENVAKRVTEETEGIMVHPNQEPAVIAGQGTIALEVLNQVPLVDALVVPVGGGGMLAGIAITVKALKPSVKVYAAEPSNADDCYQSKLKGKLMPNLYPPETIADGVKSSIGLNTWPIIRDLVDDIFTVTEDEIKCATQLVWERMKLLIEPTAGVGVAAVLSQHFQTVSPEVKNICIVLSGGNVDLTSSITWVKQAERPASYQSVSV
Method in brief: (§3)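 Purified enzyme (30 μg) in 40 mM Tris-HCl pH 8.0, 60 μM pyridoxal phosphate, 1 mM MgCl2, ATP, 1 mM dithiothreitol, 10 mM L-Ser, with compound; 37 °C, 10 min; methanol stop. D-Ser quantified by OPA/Boc-L-cysteine derivatization and reversed-phase HPLC fluorescence (ex 344, em 443 nm).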

[6] = molecular target: T3, Serine racemase (Homo sapiens) (UniProt Q9GZT4); assay: as §2; method in brief: as §3
T3 sequence (whole entry): T2 sequence (Q9GZT4 whole entry)

HEK293 [7] = assay: Effect on L-alanine level in G418-resistant HEK293 cells at 83 uM by HPLC analysis relative to vehicle-treated control; assay type: functional, cell-based; conditions: Homo sapiens
Method in brief: (§4)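 293/NEO (empty-vector, G418-selected) or 293.HA-hDAO-24 (stable N-terminal HA-tagged human DAO) cells, 1 × 10^6 seeded, maintained in DMEM/10% FBS/800 μg/mL G418; next day fresh medium, compound or vehicle (5% DMSO solution) for 30 min, then 17 mM D-Ala for 24 h. Methanol extraction; D-/L-Ala by OPA/NAC derivatization HPLC with fluorescence; mean ± SD of three assays; Dunnett test vs vehicle.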

HEK293/NEO [8] = assay: Effect on L-alanine level in G418-resistant HEK293/NEO cells at 17 uM by HPLC analysis relative to vehicle-treated control; assay type: functional, cell-based; conditions: Homo sapiens; method in brief: as §4
HEK293 [9] = assay: Effect on L-alanine level in G418-resistant HEK293 cells at 17 uM by HPLC analysis relative to vehicle-treated control; assay type: functional, cell-based; conditions: Homo sapiens; method in brief: as §4
HEK293/NEO [10] = assay: Effect on L-alanine level in G418-resistant HEK293/NEO cells at 83 uM by HPLC analysis relative to vehicle-treated control; assay type: functional, cell-based; conditions: Homo sapiens; method in brief: as §4
D-amino-acid oxidase [11] = molecular target: T1, D-amino-acid oxidase; conditions: HEK293, 83 uM
Target sequence in this assay (P14920 whole entry, looked up): as the sequence (P14920 whole entry, looked up) above

[12] = molecular target: T4, D-aspartate oxidase (Homo sapiens) (UniProt Q99489); assay: (§5) Inhibition of human recombinant N-terminal His-tagged DDO expressed in Escherichia coli BL21(DE3) using D-aspartate as substrate by colorimetric assay
T4 sequence (whole entry): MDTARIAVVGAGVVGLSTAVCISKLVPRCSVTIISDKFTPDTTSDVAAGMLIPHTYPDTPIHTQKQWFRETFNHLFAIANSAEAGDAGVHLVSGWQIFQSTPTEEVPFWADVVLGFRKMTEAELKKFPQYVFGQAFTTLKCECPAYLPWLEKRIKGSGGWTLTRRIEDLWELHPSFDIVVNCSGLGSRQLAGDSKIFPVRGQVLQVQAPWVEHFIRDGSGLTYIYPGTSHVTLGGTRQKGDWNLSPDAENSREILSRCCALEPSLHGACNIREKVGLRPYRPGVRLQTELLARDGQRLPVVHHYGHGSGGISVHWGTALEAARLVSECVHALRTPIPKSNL
Method in brief: (§6)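 Purified enzyme (0.23–4.2 μg) with 10 mM D-Asp in air-saturated 40 mM sodium pyrophosphate pH 8.3, 23 U catalase, 60 μM FAD; 37 °C, 10 min; trichloroacetic acid stop; 2-oxo acid measured as 2,4-dinitrophenylhydrazone at A445.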

D-aspartate oxidase = molecular target: T5, D-aspartate oxidase (Homo sapiens, UniProt Q99489); assay: as §5; method in brief: as §6
T5 sequence (Q99489 whole entry): T4 sequence (whole entry)

D-amino-acid oxidase [13] = molecular target: T1, D-amino-acid oxidase; assay: Competitive inhibition of human recombinant N-terminal His-tagged DAO expressed in Escherichia coli BL21(DE3) using D-alanine as substrate by Lineweaver-Burk plot analysis
Method in brief: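 Purified N-terminal His-tagged human DAO from E. coli BL21(DE3)pLysS. Colorimetric 2-oxo acid assay in air-saturated 40 mM sodium pyrophosphate pH 8.3 with catalase, 60 μM FAD and 0.5–40 mM D-Ala, 37 °C for 10 min. Stopped with TCA, derivatized with 2,4-dinitrophenylhydrazine, read at A445. Lineweaver–Burk plots; Ki confirmed by slope replot against inhibitor concentration. Three independent experiments.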
Target sequence in this assay (P14920 whole entry, looked up): as the sequence (P14920 whole entry, looked up) above

[14] = tested on: D-amino-acid oxidase (Homo sapiens), P14920 [Y224A]; assay: (§7) Inhibition of human recombinant N-terminal His-tagged DAO Y224A mutant expressed in Escherichia coli BL21(DE3) using D-alanine as substrate after 10 mins by Lineweaver-Burk plot analysis
Sequence of D-amino-acid oxidase (Homo sapiens), P14920 [Y224A] (P14920 whole entry Y224A): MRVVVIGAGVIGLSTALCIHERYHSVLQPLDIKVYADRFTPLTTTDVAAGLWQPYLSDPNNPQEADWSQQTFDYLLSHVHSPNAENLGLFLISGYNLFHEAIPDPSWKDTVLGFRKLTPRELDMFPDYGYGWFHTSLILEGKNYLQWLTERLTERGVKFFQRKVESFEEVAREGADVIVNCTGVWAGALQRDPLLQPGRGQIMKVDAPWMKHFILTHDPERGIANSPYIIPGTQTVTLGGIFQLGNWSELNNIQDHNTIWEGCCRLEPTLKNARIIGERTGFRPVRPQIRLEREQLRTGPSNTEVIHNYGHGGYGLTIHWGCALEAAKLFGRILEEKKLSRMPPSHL

D-amino-acid oxidase [15] = molecular target: T1, D-amino-acid oxidase; assay: Inhibition of human recombinant N-terminal His-tagged DAO expressed in Escherichia coli BL21(DE3) using D-alanine as substrate by Lineweaver-Burk plot analysis
Target sequence in this assay (P14920 whole entry): as the sequence (P14920 whole entry, looked up) above

D-amino-acid oxidase [16] = molecular target: D-amino-acid oxidase (Homo sapiens, UniProt P14920, Y224F); assay: as §1
Sequence of D-amino-acid oxidase (Homo sapiens, UniProt P14920, Y224F) (P14920 whole entry Y224F): as the sequence (P14920 whole entry Y224F) above

D-amino-acid oxidase [17] = molecular target: T1, D-amino-acid oxidase; assay: Binding affinity to human recombinant N-terminal His-tagged DAO expressed in Escherichia coli BL21(DE3) at 40 uM after 2 to 30 mins by absorption spectra analysis; conditions: 200 uM, in the assay text read “at 200 uM” for “at 40 uM”
Method in brief: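 Purified enzyme at 1.7 μg/μL in 10 mM sodium pyrophosphate pH 8.3 with 2 mM EDTA, 5 mM 2-mercaptoethanol, 10% (v/v) glycerol; wavelength scans at 25 °C before and after compound addition (final 40 μM or 200 μM depending on compound), recorded at indicated times; binding inferred from perturbation of the absorption spectrum.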
Target sequence in this assay (P14920 whole entry, looked up): as the sequence (P14920 whole entry, looked up) above

D-amino-acid oxidase [18] = molecular target: D-amino-acid oxidase (Homo sapiens, UniProt P14920, Y224A); assay: as §7
Sequence of D-amino-acid oxidase (Homo sapiens, UniProt P14920, Y224A) (P14920 whole entry Y224A): as the sequence (P14920 whole entry Y224A) above

D-amino-acid oxidase [19] = molecular target: T1, D-amino-acid oxidase; assay: Inhibition of human recombinant N-terminal His-tagged DAO expressed in Escherichia coli BL21(DE3) using D-alanine as substrate assessed as residual activity at 10000 uM by colorimetric assay relative to control
Method in brief: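 Purified enzyme (0.23–4.2 μg) in air-saturated 40 mM sodium pyrophosphate pH 8.3, 23 U catalase, 60 μM FAD, 10 mM D-amino acid substrate, with compound; 37 °C, 10 min; stopped with trichloroacetic acid. 2-Oxo acid reacted with 2,4-dinitrophenylhydrazine, A445 read against substrate-free blank.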
Target sequence in this assay (P14920 whole entry, looked up): as the sequence (P14920 whole entry, looked up) above

Row | SMILES | IC50 (D-amino-acid oxidase [1]) [µM] | inhibition (D-amino-acid oxidase [3]) | IC50 (Serine racemase) [µM] | inhibition [6] | inhibition [12] | IC50 (D-aspartate oxidase) [µM] | IC50 (D-amino-acid oxidase [3]) [µM] | further results
1 | Oc1cc(-c2ccccc2)no1 | > 500 | – | – | – | – | – | – | –
2 | O=C(O)c1ccsc1 | – | Dose-dependent effect | 8210 | Dose-dependent effect | Dose-dependent effect | > 10000 | – | inhibition (D-amino-acid oxidase [2]): inactive; inhibition [4]: Dose-dependent effect; Activity (D-amino-acid oxidase [5]): Active; Activity (HEK293 [7]): inactive; inhibition (D-amino-acid oxidase [1]): Dose-dependent effect; Activity (HEK293/NEO [8]): inactive; Activity (HEK293 [9]): inactive; Activity (HEK293/NEO [10]): inactive; inhibition (D-amino-acid oxidase [11]): Active; inhibition (D-amino-acid oxidase [13]): Active; inhibition [14]: Dose-dependent effect
3 | O=C(O)c1cc2c(s1)CCC2 | 28.5 | Dose-dependent effect | 5280 | Dose-dependent effect | Dose-dependent effect | > 10000 | 59.8 | inhibition (D-amino-acid oxidase [2]): inactive; Ki (D-amino-acid oxidase [15]): 9.92 µM; Ki (D-amino-acid oxidase [16]): 14.4 µM; inhibition [4]: Dose-dependent effect; Activity (HEK293 [7]): inactive; inhibition (D-amino-acid oxidase [1]): Dose-dependent effect; Activity (HEK293 [9]): inactive; Activity (HEK293/NEO [10]): inactive; inhibition (D-amino-acid oxidase [13]): Active; Activity (D-amino-acid oxidase [17]): Active; Ki (D-amino-acid oxidase [18]): 4.59 µM; inhibition [14]: Dose-dependent effect
4 | O=C(O)CC(=O)O [MALONIC ACID] | > 10000 | – | 24.9 | Dose-dependent effect | Dose-dependent effect | 1350 | – | Activity (D-amino-acid oxidase [17]): inactive
5 | O=c1[nH]nc(-c2ccccc2)o1 | 253 | Dose-dependent effect | > 10000 | Dose-dependent effect | Dose-dependent effect | > 10000 | 365 | –
6 | O=C(O)c1cc2c(s1)CCCC2 | 900 | Dose-dependent effect | 5010 | Dose-dependent effect | Dose-dependent effect | > 10000 | 1450 | –
7 | O=C(O)[C@@H](O)[C@@H](O)C(=O)O | – | – | – | Dose-dependent effect | Dose-dependent effect | – | – | –
8 | Nc1ccc(-c2nnc(O)o2)cc1 | > 10000 | – | – | – | – | – | – | –
9 | O=C(O)c1ccc2cccnc2n1 | > 10000 | – | – | – | – | – | – | –
10 | NC[C@H](O)c1ccc(O)c(O)c1 [NOREPINEPHRINE] | > 10000 | – | – | – | – | – | – | –
11 | C/C=C/C(=O)O [CROTONIC ACID] | 357 | – | > 10000 | – | – | > 10000 | 598 | inhibition (D-amino-acid oxidase [1]): Dose-dependent effect
12 | O=C(O)C(O)C(O)C(=O)O (configuration not stated) | > 10000 | – | 2820 | – | – | 3920 | – | –
13 | O=C(O)C1=CN2CCN=C2C=C1 | > 1000 | – | – | – | – | – | – | –
14 | CCc1cc(C(=O)O)sc1C | 666 | Dose-dependent effect | 5720 | Dose-dependent effect | Dose-dependent effect | > 10000 | 1100 | –
15 | O=C(O)c1cn2ccccc2n1 | > 2500 | – | – | – | – | – | – | –
16 | CNCC(=O)c1ccc(O)c(O)c1 [ADRENALONE] | > 1000 | – | – | – | – | – | – | –
17 | CCCc1cc(C(=O)O)sc1C | 1830 | Dose-dependent effect | 5160 | Dose-dependent effect | Dose-dependent effect | > 10000 | 3720 | –
18 | Oc1nc(-c2ccccc2)no1 | > 5000 | – | – | – | – | – | – | –
19 | O=c1oc2ccccc2cc1O [3-HYDROXYCOUMARIN] | 0.44 | Dose-dependent effect | > 10000 | Dose-dependent effect | Dose-dependent effect | 7580 | 0.943 | inhibition (D-amino-acid oxidase [2]): inactive; Ki (D-amino-acid oxidase [15]): 0.156 µM; Ki (D-amino-acid oxidase [16]): 0.265 µM; inhibition [4]: Dose-dependent effect; Activity (D-amino-acid oxidase [5]): Active; Activity (HEK293 [7]): inactive; inhibition (D-amino-acid oxidase [1]): Dose-dependent effect; Activity (HEK293/NEO [8]): inactive; Activity (HEK293 [9]): inactive; Activity (HEK293/NEO [10]): inactive; inhibition (D-amino-acid oxidase [11]): Active; inhibition (D-amino-acid oxidase [13]): Active; Ki (D-amino-acid oxidase [18]): 3.69 µM; inhibition [14]: Dose-dependent effect
20 | CCCc1sc(C(=O)O)cc1CC | 7900 | Dose-dependent effect | > 10000 | Dose-dependent effect | Dose-dependent effect | > 10000 | > 10000 | Activity (D-amino-acid oxidase [19]): 67.1%
21 | Nc1cncc(C(=O)O)c1 | > 2500 | – | – | – | – | – | – | –
22 | O=C(O)c1cc2c([nH]1)CCCC2 | > 100 | – | – | – | – | – | – | –
23 | O=C(O)c1ccc[n+]([O-])c1 [OXINIACIC ACID] | > 2500 | – | – | – | – | – | – | –
24 | Cc1ccccc1-c1nnc(O)o1 | 199 | Dose-dependent effect | > 5000 | Dose-dependent effect | Dose-dependent effect | > 5000 | 298 | inhibition (D-amino-acid oxidase [1]): Dose-dependent effect
